Measured values collected from several papers.
Each line is one published result; the experiments were not run side by side. pIC50, pKi: −log10 of the molar value.
Target: Carbonic anhydrase 2 (CA2, Homo sapiens, UniProt P00918)
Observed: enzyme activity
Mode: inhibitor

SMILES | assay | quantity | result
Cc1ccc(NC(=O)Nc2ccc3c(c2)C=CCP(=O)(O)O3)cc1 | stopped-flow | pKi | < 5.00
NC(=S)N/N=C1/c2ccccc2[C@@H]2[C@H]1[C@@H](c1ccccc1)[C@H](C(=O)c1ccccc1)[C@H]2c1ccccc1 (racemic) | absorbance | pIC50 | 5.88
O=C(Nc1ccc(F)cc1)Nc1ccc2c(c1)C=CCP(=O)(O)O2 | stopped-flow | pKi | < 5.00
NC(=S)N/N=C1/c2ccccc2[C@@H]2[C@H]1[C@@H](c1cccs1)[C@H](C(=O)c1cccs1)[C@H]2c1cccs1 (racemic) | absorbance | pIC50 | 6.29
Cc1c(Cl)c(=O)oc2cc(OCCCC[Se]C#N)ccc12 | stopped-flow | pKi | < 4.00
O=C(Nc1ccc2c(c1)C=CCP(=O)(O)O2)c1ccc(F)cc1 | stopped-flow | pKi | < 5.00
NC(=S)N/N=C1/c2ccccc2[C@@H]2[C@H]1[C@@H](c1ccc(Cl)cc1)[C@H](C(=O)c1ccc(Cl)cc1)[C@H]2c1ccc(Cl)cc1 (racemic) | absorbance | pIC50 | 6.53
CC(C)c1cc2c(c(O)c1O)[C@@]13CCCC(C)(C)[C@@H]1C[C@@H]2OC3=O |  | pKi | 8.06
Cc1cc(=O)oc2cc(OCCCC[Se]C#N)ccc12 | stopped-flow | pKi | < 4.00
CC(C)c1cc2c(c(O)c1O)[C@@]13CCCC(C)(C)[C@@H]1[C@@H](O)[C@@H]2OC3=O |  | pKi | 8.45
O=C(Nc1ccc2c(c1)C=CCP(=O)(O)O2)c1cccs1 | stopped-flow | pKi | < 5.00
CC(C)c1cc2c(c(O)c1O)[C@@]1(C(=O)O)CCCC(C)(C)[C@@H]1CC2 |  | pIC50 | 8.42
NC(=S)N/N=C1/c2ccccc2[C@@H]2[C@H]1[C@@H](c1ccc(F)cc1)[C@H](C(=O)c1ccc(F)cc1)[C@H]2c1ccc(F)cc1 (racemic) | absorbance | pIC50 | 6.22
O=C(Nc1ccc2c(c1)C=CCP(=O)(O)O2)c1ccc([N+](=O)[O-])cc1 | stopped-flow | pKi | < 5.00
CC(C)c1cc2c(c(O)c1O)[C@@]13CCCC(C)(C)[C@@H]1[C@H](OC3=O)[C@H]2O |  | pIC50 | 8.38
